Measured values as given in ChEMBL document CHEMBL2176948 (J Med Chem, 2012).
The source made the active and inactive calls. No cut-off for these calls is given here.

Legend:
[1] = test system: DLD-1; experiment: Cytotoxicity against human DLD1 cells after 96 hrs by MTT assay; assay type: functional, cell-based; conditions: DLD-1, 96 h
Procedure, shortened: (§1)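 Cells were grown in RPMI 1640 with 1 mM sodium pyruvate, 2 mM L-glutamine and 10% FBS. They were seeded at 1 × 10⁴ cells/mL and left overnight at 37 °C in 5% CO₂. Medium was then replaced with a broad concentration range of compound diluted from DMSO (final DMSO ≤0.1%). After 96 h exposure, growth was read by MTT.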

[2] = test system: MDA-MB-231; experiment: Cytotoxicity against human MDA-MB-231 cells after 96 hrs by MTT assay; assay type: functional, cell-based; conditions: MDA-MB-231, 96 h; procedure, shortened: as §1
[3] = test system: HT-29; experiment: Cytotoxicity against human HT-29 cells after 96 hrs by MTT assay; assay type: functional, cell-based; conditions: HT-29, 96 h; procedure, shortened: as §1
[4] = Cytotoxicity against human A2780AD cells expressing p-gp after 96 hrs by MTT assay; assay type: functional, cell-based; conditions: A2780 ADR
Procedure, shortened: (§2)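 Cells were seeded at 1 × 10⁴ cells/mL in 96-well format and incubated overnight at 37 °C in 5% CO₂. Medium was replaced with serial compound dilutions from DMSO stocks in complete medium (final DMSO ≤0.1%). Chemosensitivity was read by MTT after 96 h.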

[5] = test system: A2780 (human ovarian carcinoma); experiment: Cytotoxicity against human A2780 cells after 96 hrs by MTT assay; conditions: A2780, 96 h
[6] = test system: DLD-1; experiment: Induction of ABCB1 mRNA expression in human DLD1 cells at 1/10 IC50 to IC50 after 96 hrs by RT-PCR analysis; assay type: functional, cell-based
Procedure, shortened: (§3)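 HT29 and DLD-1 cells were seeded at 5 × 10⁵ cells/dish, incubated overnight, then treated for 96 h. Total RNA was isolated, and ABCB1 and ABCG2 mRNA were measured by quantitative RT-PCR. Fold induction is target/PPIA signal relative to the control ratio, from three independent PCR analyses. Statistics: paired two-tailed t test with two-way ANOVA and Bonferroni correction.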

[7] = test system: HeLa; experiment: Cytotoxicity against human HeLa cells after 96 hrs by MTT assay; assay type: functional, cell-based
Procedure, shortened: (§4)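 Parental HeLa cells and a transfected class III β-tubulin-overexpressing variant were seeded at 1 × 10⁴ cells/mL and held overnight at 37 °C, 5% CO₂. Compounds in DMSO were diluted in complete medium over a broad range (final DMSO ≤0.1%) and exposed for 96 h. Read-out was MTT. IC50 is the mean ± standard error of at least four independent assays.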

[8] = test system: DLD-1; experiment: Induction of ABCG2 mRNA expression in human DLD1 cells at 1/10 IC50 to IC50 after 96 hrs by RT-PCR analysis; assay type: functional, cell-based; procedure, shortened: as §3
[9] = test system: HT-29; experiment: Cell cycle arrest in human HT-29 cells assessed as accumulation at G2/M phase at 40 nM after 48 hrs by FACS analysis; assay type: functional
[10] = test system: HT-29; experiment: Induction of ABCB1 mRNA expression in human HT-29 cells at 1/10 IC50 to IC50 after 96 hrs by RT-PCR analysis; assay type: functional, cell-based; procedure, shortened: as §3
[11] = test system: HT-29; experiment: Cell cycle arrest in human HT-29 cells assessed as accumulation at G2/M phase at 40 nM after 24 hrs by FACS analysis; assay type: functional
[12] = test system: HeLa; experiment: Cytotoxicity against human HeLa cells expressing class 3 tubulin after 96 hrs by MTT assay; assay type: functional, cell-based; procedure, shortened: as §4
[13] = test system: HT-29; experiment: Induction of ABCG2 mRNA expression in human HT-29 cells at 1/10 IC50 to IC50 after 96 hrs by RT-PCR analysis; assay type: functional, cell-based; procedure, shortened: as §3
[14] = test system: A2780 ADR; experiment: Effect on ABCB1 level in human A2780AD cells expressing p-gp; assay type: functional, cell-based
[15] = test system: A549; experiment: Cytotoxicity against human A549 cells after 96 hrs by MTT assay in presence of fumitremorgin-C; assay type: functional, cell-based; procedure, shortened: as §2
[16] = test system: Liver; experiment: Metabolic stability of the compound in mouse liver homogenates at 100 uM after 2 hrs; assay type: ADME, tissue-based; conditions: tissue homogenate
[17] = test system: HT-29; experiment: Induction of microtubule disruption in human HT-29 cells assessed as change […] cell morphology and cytoskeletal organization after 24 hrs by immunostaining; assay type: cell-based
Procedure, shortened: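 HT29 cells on glass coverslips were allowed to adhere for 24 h, then exposed to 5, 50 and 500 nM for 24 h. Cells were fixed in methanol at −20 °C for 30 min and stained with mouse anti-α-tubulin (1:500, 30 min, rt), then TRITC anti-mouse IgG (1:50, 30 min). Images were taken by confocal microscopy and compared with untreated cells.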

COc1cc2c(c(OC)c1OC)-c1ccc(OC)c(=O)cc1[C@@H](NCc1ccc(I)cc1)CC2
IC50 [1]: 35.9 nM

COc1cc2c(c(OC)c1OC)-c1ccc(OC)c(=O)cc1[C@@H](NCc1ccc(F)cc1)CC2
IC50 [1]: 11.4 nM

COc1cc2c(c(OC)c1OC)-c1ccc(OC)c(=O)cc1[C@@H](NCc1cccc(F)c1)CC2
IC50 [1]: 51.6 nM | IC50 [2]: 89.1 nM | IC50 [3]: 63.4 nM

COc1cc2c(c(OC)c1OC)-c1ccc(OC)c(=O)cc1[C@@H](NCc1cc(F)cc(F)c1)CC2
IC50 [1]: 35.2 nM | IC50 [2]: 523 nM | IC50 [3]: 52 nM

CC(=O)O[C@H]1C(=O)[C@@]2(C)[C@H]([C@H](OC(=O)c3ccccc3)[C@]3(O)C[C@H](OC(=O)[C@H](O)[C@@H](NC(=O)c4ccccc4)c4ccccc4)C(C)=C1C3(C)C)[C@]1(OC(C)=O)CO[C@@H]1C[C@@H]2O [PACLITAXEL]
IC50 [4]: > 1000 nM | IC50 [5]: 1.1 nM

COc1cc2c(c(OC)c1OC)-c1ccc(OC)c(=O)cc1[C@@H](NCc1cc(F)c(F)c(F)c1)CC2
IC50 [1]: 36.2 nM | IC50 [2]: 92.2 nM | IC50 [3]: 64.5 nM

COc1cc2c(c(OC)c1OC)-c1ccc(OC)c(=O)cc1[C@@H](NCc1ccc(Br)cc1)CC2
IC50 [1]: 31.2 nM

COc1cc2c(c(OC)c1OC)-c1ccc(OC)c(=O)cc1[C@@H](NC(C)=O)CC2 [COLCHICINE]
IC50 [1]: 15.6 nM | IC50 [4]: 16.8 nM | IC50 [2]: 37 nM | Activity [6]: inactive | IC50 [7]: 8.2 nM | Activity [8]: inactive | IC50 [5]: 6.7 nM | Activity [9]: Active | IC50 [3]: 69.2 nM | Activity [10]: Active | Activity [11]: Active | IC50 [12]: 9.7 nM | Activity [13]: Active

COc1ccc(CN[C@H]2CCc3cc(OC)c(OC)c(OC)c3-c3ccc(OC)c(=O)cc32)cc1
IC50 [1]: 15.7 nM | IC50 [2]: 93 nM | IC50 [3]: 51 nM

COc1cc2c(c(OC)c1OC)-c1ccc(OC)c(=O)cc1[C@@H](NCc1cccc(F)c1F)CC2
IC50 [1]: 4.67 nM | IC50 [2]: 86 nM | IC50 [3]: 7.43 nM

COc1cc2c(c(OC)c1OC)-c1ccc(OC)c(=O)cc1[C@@H](NCc1ccc(F)c(F)c1)CC2
Activity [14]: inactive | IC50 [1]: 1.61 nM | Activity [15]: Active | IC50 [4]: 17.2 nM | Stability [16]: Stable | IC50 [2]: 16 nM | Activity [6]: inactive | IC50 [7]: 25.3 nM | Activity [8]: inactive | IC50 [5]: 18.8 nM | Activity [9]: 91.2% | IC50 [3]: 4.3 nM | Activity [17]: Dose-dependent effect | Activity [10]: Active | Activity [11]: 92.5% | IC50 [12]: 14.1 nM | Activity [13]: Active

COc1cc2c(c(OC)c1OC)-c1ccc(OC)c(=O)cc1[C@@H](NCc1ccc(Cl)cc1)CC2
IC50 [1]: 32.6 nM
